Test results from the EternaBench riboswitch data.

Test system: MS2 coat protein
Assay: apparent Kd, MS2 coat protein; higher = weaker binding; RNA-MaP array; FMN 200 µM where present
How it was run: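 Green signal from SNAP-549-labelled MS2 coat protein was normalised to red-channel RNA signal and to the median Fmax of control clusters. The protein was titrated from 0.7 or 1.5 nM, doubling to 3 µM, without and then with constant ligand, over designs transcribed by stalled E. coli RNA polymerase on Illumina sequencing-chip clusters, in 100 mM Tris-HCl pH 7.5, 80 mM KCl, 4 mM MgCl2, BSA, DTT, yeast tRNA and Tween-20. The apparent Kd is the median of filtered per-cluster binding-curve fits.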

[1] = designed as: ON switch for flavin mononucleotide, no ligand
[2] = ligand present: flavin mononucleotide, designed as: ON switch for flavin mononucleotide
[3] = designed as: OFF switch for flavin mononucleotide, no ligand
[4] = ligand present: flavin mononucleotide, designed as: OFF switch for flavin mononucleotide

| Sequence | apparent Kd [1] [nM] | apparent Kd [2] [nM] | apparent Kd [3] [nM] | apparent Kd [4] [nM] |
| --- | --- | --- | --- | --- |
| AUAUGAUAGAUAGGAUAUACAGUUGAAUAAUAAGUAGAAGGAUCAAAUGGGAAUUAUACAUGAGGAUCACCCAUGUUUUUGGAU | 44.1 | 35.8 | – | – |
| UGGCCGGAGACAGGAUAUGUGACUGCAUAGUGCACAGAAGGGUCUACAUGAGGAUCACCCAUGUCACCGAACGCCAAACCACAA | 574 | 26.1 | – | – |
| CUCCAUUCUGGAGGAUAUCAUAGUCGUUGACUAUGAGAAGGUUAGCUAUCUUACAUGAGGAUCACCCAUGUGAUCUACAUGGAG | 40.5 | 10.8 | – | – |
| GGACGUCACAUUAACAUGAGGAUCACCCAUGUCAAAAGACAUGAGGAUAUGGAUGCGAAACGCAUCCAGAAGGCAUGGACGUCC | 629 | 41.1 | – | – |
| UAAAAGUUAGGAUAUACAUGAGGAUCACCCAUGUCGCGGAACCGCGGCGAUUACUCCUGUAGAAGGAACAUCGU | – | – | 165 | 291 |
| UUAUUAAGUGUGAGGAUAUGCUGGUCCUUGGAUCAGCAGAAGGCACAUGAGGAUCACCCAUGUACUUUAUUUUA | – | – | 15.4 | 62.2 |
| UUCUGUGUGUGCUAGAGCUGCACAUGAGGAUCACCCAUGUACAGAAGGUGGACGCACACUGUGGCCAAGGAUAUGUAACAUGUU | – | – | 6.68 | 7.15 |
| UAUUAGCUAGGAUAUACAUGAGGAUCACCCAUGUCACGGGUCCACUCAUCCUAUGCGUGUAGAAGGAGCGACCC | – | – | 22.9 | 26.6 |
| AAGCAAGCAGGGAUGCUUCGUAGGGAGGAUAUCUGACUGGGCGGACAUGAGGAUCACCCAUGUACAGAGAAGGCCCAAAACAAC | – | – | 376 | 61.6 |
| GCAGGACAUGAGGAUCACCCAUGUCUCAAAUAUUGAGGAUAUGGACACGGUAUAUCCGAACCAGAAGGCAACCUGC | 48.6 | 39.8 | – | – |
| AAUGGGCACCAGAAGGACAUGAGGAUCACCCAUGUAGGAUAUGGGCGUUGAAGAUGUCUGAACGAGUUGCUGGAAGGAUAUGGG | 305 | 41 | – | – |
| GCCAUCGCAUGAGGAUAUGCUCCGGUUUCCGGAGCAGAAGGCAUGUGAUAACACAUGAGGAUCACCCAUGUAGUUAAGAUGGCA | 5.51 | 4.62 | – | – |
| GAUUUAGAGCAGGAUAUCAUAGAAAUGUAUGAAUGAGAAGGGCUCACAUGAGGAUCACCCAUGUGGUCCUAGAU | – | – | 25.4 | 240 |
| GCUUAAGUAGGAUAUACUUGGGCUCGGCUGAUGUGCCUAAAACAUGAGGAUCACCCAUGUAGAAGGACUAAAGC | – | – | 13.9 | 12.1 |
| ACGUGUAAGCAGAAGGGUUAGCACAUGAGGAUCACCCAUGUAACAGUGGACAGGAUAUGCGCUCAUGUUGGAUAGGGCCUUCCC | 302 | 67.6 | – | – |
| AGGAAGGGUGCUCCGGCGGGCCGAGCAGAAGGGUGAUUGGACAUGAGGAUCACCCAUGUAUAAACACAGGAUAUGCAAACGGGU | 305 | 13.1 | – | – |
| ACUAGAUGAGGAUAUGCAUAUUUUCGUGUUCUUCUAGAUUAACAUGAGGAUCACCCAUGUAGAAGGCGUCUGGU | – | – | 30.7 | 62 |
| GUCAGCUCGUGAGGAUAUACAUCACUGCUUCGGCAGUGUAUUAAGAUUACAUGAGGAUCACCCAUGUAGAAGGCACGAGCUGAU | – | – | 17.4 | 23.9 |
| GAUGCAUAUGAGAAGGCGAUCAUGAAACAUGAUCGAGGAUAUCAUGUAAACAUGAGGAUCACCCAUGUAUGGGUAAAGUGCAUC | 392 | 27.7 | – | – |
| UUUACAUUACGAGGAUAUCAAUUAUUUCAUGUAUGAGAAGGCGUUAUUUUUACUACCUUACAUGAGGAUCACCCAUGUUUCAUU | 62.8 | 27.8 | – | – |
| AUUAUAUAGAGAGGAUAUAGAAUAUUAUUUUAACAUGAGGAUCACCCAUGUAACCUUAUGUGUAGCUAGAAGGCUCAUUUAUUA | – | – | 42.2 | 74.2 |
| GCGUAUUUAAUAUUUAUAUAAUUGUCAGAAGGUGAAAAGACGACAUGAGGAUCACCCAUGUAAUUCAAGGAUAUGAUUAAGCGC | 30.7 | 15.8 | – | – |
| AUUUCGUUAGCAGGAUAUGGACAGGCCUGUCCGUAUUGAGUCAGUAACAUGAGGAUCACCCAUGUCCAGAAGGGCUCGAAGGGA | – | – | 11.2 | 12.3 |
| UACGUUAUACGCAACAUGAGGAUCACCCAUGUUAGCCGAUCACAGGAUAUGUUGGAGCCGGUCGGACAGAAGGGUGAGUUUGCU | 47.9 | 43.3 | – | – |
| CCAUGCGGAUGAGGAUAUUCAUCCAUGAGGAUAGAAGAAGGCGUACAUGAGGAUCACCCAUGUAUACACAUGAGGAUCCCUUAC | – | – | 462 | 420 |
| AUUUAUGGCCAGAAGGACAUGAGGAUCACCCAUGUAGGAUAUGGACGAUUUUGCUCGGCGGUUUGUUUAGGAAGCACCGGUGAU | 21.5 | 7.6 | – | – |
| CUGCUGGAGCUUUGCUUUAGUCGUACAUGAGGAUCACCCAUGUAGGAUAUGGUAGGCUUCGCUUACUAGAAGGAUAGAGUGGUC | – | – | 33.6 | 22.8 |
| CAGCGCUGUCGAGAGGAUAUGCGGUGAUGGACAUGAGGAUCACCCAUGUAAGCGAUAGCAUUACGGCAGAAGGCUCUGCAGCUGC | 25.1 | 17.4 | – | – |

| Sequence | apparent Kd [1] [nM] | apparent Kd [2] [nM] | apparent Kd [3] [nM] | apparent Kd [4] [nM] |
| --- | --- | --- | --- | --- |
| UAAUAUUUAUGAUAUUAUUACAUUAGAAGGCUAUACAUGUGGAUACAUGAGGAUCACCCAUGUAUAGAGGAUAUAGACAUAUAU | – | – | 357 | 537 |
| GCAGCUCCUGACAUGAGGAUCACCCAUGUUCAAUUGUUGAGUCAGGAUAUAGUCUAGAAACUAGACUAGAAGGGAUAUGCUGCU | 12.3 | 10.8 | – | – |
| CGAAAAUUUCAGAAGGACCGAUUCCACAUGAGGAUCACCCAUGUCGAUGGUAGGAUAUGGAGUUGUGGACAGGGCGGAUGUACC | 72.1 | 8.92 | – | – |
| AGCUGGUGACAGCAAGAAAUUUCACAUGAGGAUCACCCAUGUAGAAGGCUGUACGGUUACCGUACAGAGGAUAUACAUAGAAAG | – | – | 22.4 | 30.5 |
| UACAGCUUGACAGGAUAUACAUGACUGCGAAAGCAGUCUAUCUUAAUAACAUGAGGAUCACCCAUGUAGAAGGGUCGAGCUGUA | – | – | 17.6 | 27 |
| GGAUUACAUGAGGAUCACCCAUGUGAGGAUAUCGAUGUCCAGUAAUACGUGCGGGACUCGAGAAGGCACUUGGA | – | – | 40.1 | 200 |
| AAUAUGUUGCAGAAGGUUAUUUUUAUAACGAUCCACUUGACAUGAGGAUCACCCAUGUAAUUGAUGAAGGAUAUGCAAUAUAUU | – | – | 6.69 | 6.69 |
| GGUACUCAAAGAGUACCAAUACGAACAUGAGGAUCACCCAUGUAGGAUAUGCUACUAAAAGAGUAGCAGAAGGACAUGUGCCUA | – | – | 13.5 | 75.4 |
| GCUAGUAUUGCAGGAUAUUGUAAUUUAUUAUUUCAAGAAGGGCAUUACAUGAGGAUCACCCAUGUCAUCCUAUGGUUUACUAGC | – | – | 9.2 | 19.9 |
| CAUGUCCUCACAGGAUAUGCAAUGUAUUUCAUUGCAGAAGGGUGAAUACAUGAGGAUCACCCAUGUGGACAUGAUAUAUUUAAU | 725 | 77.8 | – | – |
| UCGGCCCAAGCACAUGAGGAUCACCCAUGUACCACGGCCACCAGAAGGGCAGGGAAGAGGGAUCUGCAGGAUAUGGGCACUAGC | 14.4 | 9.6 | – | – |
| AUCGUGUGAGGAUAUCGAUGUUGGACGUCUAGGUCUGAGCGCGAGAAGGCACAUGAGGAUCACCCAUGUAAUGG | – | – | 272 | 350 |
| GCGAGCGUACUUGCAACAUGAGGAUCACCCAUGUUAACUGGACAGGAUAUGGUACCGUUUCGGUACCAGAAGGGUUCACUCAUG | 137 | 250 | – | – |
| GCGGUAUUGUAAGGAUAUACUCUGUGAUGAAGAGUAGAAGGUACUUACAUGAGGAUCACCCAUGUUUAACGUGAAAAUUACCGC | 26.5 | 16.7 | – | – |
| CAUGACAAAGGAUAUACAUGAGGAUCACCCAUGUGGUCAUGGAAGUACGUGUUCUCACGUAGAAGGUUGCAGGG | – | – | 12.8 | 24.9 |
| AAUAAACUCACAGGAUAUAGCAGAGAUCGCGUGAACUUACAGGCGACGAUGCUAGAAGGGUGACCACAUGAGGAUCACCCAUGU | 673 | 120 | – | – |
| AACAGUGCAAUAAUAAUAAGAUCUACAUGAGGAUCACCCAUGUAGGAUAUCGUCAGGAAUACUGACGAGAAGGACAUAGCACUG | – | – | 13.9 | 15.6 |
| UGUCGGAGCAGAGGAUAUUACAUGAGGAUCACCCAUGUAUAAAGAUCAAGCUGGAAACAGCAAUGUAAGAAGGCUGCUCCGACA | – | – | 60.4 | 418 |
| UCACGGUAUGUAGGAUAUGCAUAGCAUUGCUAUGCAGAAGGACAUGAGGAUCACCCAUGUAUGUAUUCCAUACAAAUCCCGUGU | – | – | 5.68 | 5.58 |
| ACGCACGGAGGAUAUACAUGAGGAUCACCCAUGUCGGUGUAUUUUCGGCCAAAAUUUUGUAGAAGGCUGUCGUG | – | – | 222 | 526 |
| UCGGCGCGAGGAUAUACGUUUGCUUUUUAGGAUCGUGGCGUACAUGAGGAUCACCCAUGUAGAAGGCGCGCCGC | – | – | 13.8 | 20.3 |
| CAUGUGUUAGGAUAUGCACCGAUCUCCGAAAGGAGAUCGGUGCAGAAGGAACAUGAGGAUCACCCAUGUUGAUG | – | – | 39.9 | 140 |
| GUUGCUUUCCGAGGAUAUUCAGGGCGUGGAUAUACAUGAGGAUCACCCAUGUGGCGGAAGCCUAGGGAGAAGGCGGGCUGCUUC | 41.1 | 20.5 | – | – |
| CAUUAUUAUCGAGGAUAUCCUAUUGAAAUUCUGGGAGAAGGCGGACUCAACAUGAGGAUCACCCAUGUGGGACGGAUGCUAGGG | – | – | 22.9 | 20 |
| AGUCGGGAAUACUCGAAUGGUUAGCAGGAUAUCGACAUGAGGAUCACCCAUGUUGGGUUGAAUGUCGAGAAGGGCUCGGAAUGA | – | – | 198 | 193 |
| CCUCCGUAUUAGGAUAUCGUCCAGGAAACUGGACGAGAAGGAAUGACAUGAGGAUCACCCAUGUUAACGUGAUG | – | – | 21.5 | 50 |
| GGGAGACAUGAGGAUCACCCAUGUGAAAACGUGGCAGGAUAUCGAUGGAAACCAUACUGUCGAGAAGGGCCUUGUC | 56.7 | 35.6 | – | – |
